Assay results reported in PubChem BioAssay AID624204 (Sanford-Burnham Center for Chemical Genomics, 2012).
Among all 360,000 compounds or so, about 770 (0.21%) were called active.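 The calls were made as follows: active = inhibition at least 30% at 10 µM, raw YFP signal under a set limit, fluorescence ratio 0.5 to 1.5; inactive = the rest.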 Shown is part of a subset that was picked to be rich in actives.

Target: Sentrin-specific protease 1 (Homo sapiens) (UniProt Q9P0U3)
Assay: human SENP1 catalytic domain inhibitors, primary screen, biochemical, FRET, uHTS (AID 624204);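 also: 0% = enzyme with DMSO and 100% = no enzyme wells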
Conditions: recombinant SENP1 catalytic domain, CyPet-SUMO1-YPet FRET cleavage; at 10 µM; hits give high values
In short: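 Test system: human SENP1 catalytic domain; medium: Tris pH 8 buffer plus EDTA, NaCl, BME, BSA, NP40, catalase; incubation: 50 min reaction at room temperature; technique: FRET, CFP and YFP emission; controls: no-enzyme low control and enzyme-plus-DMSO high control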

Chain of Sentrin-specific protease 1 (Homo sapiens) (Q9P0U3 419-644 limits assumed): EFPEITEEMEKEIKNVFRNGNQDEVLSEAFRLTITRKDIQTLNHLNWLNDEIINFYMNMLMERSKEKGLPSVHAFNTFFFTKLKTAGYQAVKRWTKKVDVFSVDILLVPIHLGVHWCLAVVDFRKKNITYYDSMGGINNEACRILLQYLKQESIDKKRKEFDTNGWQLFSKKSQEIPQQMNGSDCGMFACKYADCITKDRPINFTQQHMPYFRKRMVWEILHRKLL

With CC(C)Oc1ccc(C(CC(=O)N2CCOCC2)C(C)C)cc1 (stereo not drawn) as the compound, how does the inhibition read?
The inhibition was 1.52% (inactive).

Which inhibition does the source give for Cc1ccc(Nc2nc(N)nc(CSc3nnc(C)s3)n2)cc1 here?
Its inhibition is 3.47% (inactive).

Which inhibition does the source give for O=C(O)c1cc2ccccc2c(=O)s1 here?
Its inhibition is 2.49% (inactive).

For Nn1c(SCC(=O)Nc2nccs2)nncc1=O, which inhibition is on record?
The inhibition was 2.89% (inactive).

How did the inhibition turn out when CCOc1ncccc1C(=O)OCC(=O)Nc1cccc(S(=O)(=O)N2CCCCCC2)c1 was run?
Its inhibition is 2.06% (inactive).

COc1ccc(N2C(=O)C3C(C2=O)C(C(=O)c2ccccc2)N2CCCC32)cc1 (stereo not drawn) was tested. Which inhibition did it give?
Its inhibition is 40% (active).

How did the inhibition turn out when Cc1ccccc1CN1C(=O)CSCC1(C)C(=O)Nc1c(C)cccc1C (stereo not drawn) was run?
The inhibition was -2.15% (inactive).

How did the inhibition turn out when CCC(=O)Nc1ccc(-c2ccc(N3CCCCC3)nn2)cc1 was run?
Its inhibition is -4.2% (inactive).

With O=C(CSc1nnc(-c2ccncc2)n1-c1ccc(Cl)cc1)Nc1ccc(C(=O)O)cc1 as the compound, how does the inhibition read?
Its inhibition is 0.469% (inactive).

Which inhibition does the source give for O=C(NC(=O)c1ccccc1)Nc1ccccc1O here?
Its inhibition is 31.8% (active).

Cc1c(CN2CCC(n3nccc3NC(=O)CCc3ccccc3)CC2)cnn1C was tested. Which inhibition did it give?
Its inhibition is 2.13% (inactive).

O=[N+]([O-])/C(N=Nc1ccccc1)=N\Nc1ccccc1 was tested. Which inhibition did it give?
Its inhibition is 0.203% (inactive).

For CCOc1ccc(-c2c(C)n([O-])c3c([n+]2=O)CCCC3)cc1, which inhibition is on record?
Its inhibition is 0.993% (inactive).

CN(C)C(=O)c1cccc(-c2cnc3c(NC=O)cc(-c4ccc(C(=O)N5CCOCC5)cc4)cn23)c1 was tested. Which inhibition did it give?
Its inhibition is -29.9% (inactive).

How did the inhibition turn out when COCC1CCN(C(=O)C2CCC(=O)N(Cc3cccc(C(F)(F)F)c3)C2)CC1 (stereo not drawn) was run?
The inhibition was 2.83% (inactive).

For CCOC(=O)N1CCC(O)(c2cc(C)c(C)cc2C)CC1, which inhibition is on record?
The inhibition was 0.28% (inactive).

Which inhibition does the source give for CCOC(=O)C1CCN(Cc2ccc(-c3ccccc3)cc2)CC1 here?
Its inhibition is -0.00995% (inactive).

Which inhibition does the source give for C[C@@H]1C[C@@H]2O[C@H]2/C=C\C=C\C(=O)Cc2c(Cl)c(O)cc(O)c2C(=O)O1 here?
The inhibition was -2.26% (inactive).

For O=C(CCN1C(=O)/C(=C/c2cccs2)SC1=S)NNC(=O)c1cccc(O)c1, which inhibition is on record?
The inhibition was 72.7% (active).

Which inhibition does the source give for O=C1CC[C@@H]2CC3(C[C@@H]4CCN1[C@H]24)Nc1cc([N+](=O)[O-])ccc1NC3=NC1CCCCC1 (stereo partly drawn) here?
The inhibition was 51% (active).

Cc1ncc(CO)c(/C=N/NC(=O)c2cccc(S(=O)(=O)N3CCCC3)c2)c1O was tested. Which inhibition did it give?
Its inhibition is -24.8% (inactive).

How did the inhibition turn out when CN(C)CCN(Cc1ccccc1)S(=O)(=O)c1csc(C(N)=O)c1 was run?
The inhibition was 3.33% (inactive).

For O=C(CN1CCN(S(=O)(=O)c2ccc(Br)cc2)CC1)Nc1ccccc1C(=O)c1ccccc1, which inhibition is on record?
Its inhibition is 0.864% (inactive).

For COc1ccc2oc(C(=O)OCC(=O)N(CC(C)C)c3c(N)n(Cc4ccccc4)c(=O)[nH]c3=O)c(C)c2c1, which inhibition is on record?
The inhibition was -9.9% (inactive).

With CCN(C(=O)CSc1nnc2ccccn12)C1CCS(=O)(=O)C1 (stereo not drawn) as the compound, how does the inhibition read?
The inhibition was 0.95% (inactive).

For COC1C(CO)OC(n2cnc3c(=S)nc(N)[nH]c32)C1O (stereo not drawn), which inhibition is on record?
Its inhibition is 0.119% (inactive).

Which inhibition does the source give for CCN(CC(=O)Nc1cc(Cl)ccc1C)C(=O)CSCc1ccc(C)cc1 here?
Its inhibition is 1.09% (inactive).

Which inhibition does the source give for Cc1cc(=O)cc(C)n1-c1ccc(Cl)c(Cl)c1 here?
The inhibition was 2.24% (inactive).

CC1(C(=O)NCc2ccccc2)CSCC(=O)N1CCCn1ccnc1 (stereo not drawn) was tested. Which inhibition did it give?
The inhibition was 0.15% (inactive).

CCC1([N+](=O)[O-])COC(c2ccc(C(C)C)cc2)OC1 (stereo not drawn) was tested. Which inhibition did it give?
The inhibition was 2.7% (inactive).

With O=C(Nc1ccc2c(c1)OCCO2)C1c2ccccc2OCC(=O)N1Cc1ccccn1 (stereo not drawn) as the compound, how does the inhibition read?
Its inhibition is -6.74% (inactive).

Which inhibition does the source give for O=[N+]([O-])c1ccc(N=NNc2ccc([N+](=O)[O-])cc2)cc1 here?
The inhibition was 67.8% (active).

Which inhibition does the source give for Cc1ccc(CN2CCN(Cc3cccc(C)n3)CC2CCO)cc1 (stereo not drawn) here?
Its inhibition is -3.82% (inactive).

How did the inhibition turn out when O=C1CCC[C@@H]2CC(N3CCCCC3)C[C@@H]3CCN1[C@H]23 (stereo partly drawn) was run?
Its inhibition is -1.06% (inactive).

With COc1cc(/C=C2\CCCc3c2nc2ccccc2c3C(=O)O)cc(Cl)c1O as the compound, how does the inhibition read?
The inhibition was 54.9% (active).

For CN1CCN(/N=C/c2ccc(C#N)cc2)CC1, which inhibition is on record?
The inhibition was 1.45% (inactive).

COc1cccc(/C=N/NC(=O)c2[nH]nc3c2CCc2ccccc2-3)c1O was tested. Which inhibition did it give?
The inhibition was 48.9% (active).

Which inhibition does the source give for CNC(=O)C[C@H]1C(=O)N(c2ccc(OC)cc2)C[C@@H]1Cc1ccccc1 here?
The inhibition was 3.98% (inactive).

For CCOc1cc(/C=C2\SC(N3CCCCC3)=NC2=O)ccc1O, which inhibition is on record?
Its inhibition is 56.6% (active).

Which inhibition does the source give for CCOC(=O)C1CCN(C(=O)CN2C(=O)c3cccnc3Oc3ccc(C)cc32)CC1 here?
The inhibition was 0.924% (inactive).

With CCOC(=O)/C(=N\Nc1cc(Cl)ccc1Cl)N1CCN(C)CC1 as the compound, how does the inhibition read?
Its inhibition is 0.895% (inactive).

How did the inhibition turn out when CCOc1cc(/C=C2\C(=N)N3N=C(C)SC3=NC2=O)ccc1OCCOc1ccccc1 was run?
Its inhibition is -3.15% (inactive).

How did the inhibition turn out when N#Cc1ccc(C(C(=O)NCc2ccccc2)n2c(=O)c(-c3ccco3)nc3ccccc32)cc1 (stereo not drawn) was run?
Its inhibition is -62.9% (inactive).

How did the inhibition turn out when CC(=O)N(CC(O)CO)c1c(I)c(C(=O)NCC(O)CO)c(I)c(C(=O)NCC(O)CO)c1I (stereo not drawn) was run?
The inhibition was -0.483% (inactive).

For CCc1nc2ccc(C(=O)Nc3cc(-c4ccccc4)ccc3OC)cn2c1N(CC)CC(=O)N(C)C, which inhibition is on record?
Its inhibition is -1.8% (inactive).

How did the inhibition turn out when Cc1nn(-c2ccccc2)c(CC(C)(C)C(=O)O)c1C(=O)O was run?
The inhibition was 1.05% (inactive).

With O=S1(=O)CCN(C2CCCCCCCCCCC2)CC1 as the compound, how does the inhibition read?
Its inhibition is 1.39% (inactive).

Which inhibition does the source give for COc1ccc(CC(=O)N[C@@H]2c3cc(OC)c(OC)cc3C[C@H]2OCc2ccccc2)cc1 here?
The inhibition was 2.95% (inactive).

For Cc1ccc(Nc2nc(Cl)c(C=O)s2)cc1, which inhibition is on record?
Its inhibition is -32.5% (inactive).

For COC(CNC(=O)Cn1ncc2ccsc2c1=O)OC, which inhibition is on record?
The inhibition was 2.87% (inactive).

COc1ccccc1C1=CC(=O)C[C@H](c2ccc(F)cc2)C1 was tested. Which inhibition did it give?
Its inhibition is 3.3% (inactive).

CCN(CC)c1ccc(S(=O)(=O)N2CCOCC2)cc1NC(=O)CSc1cccc[n+]1[O-] was tested. Which inhibition did it give?
The inhibition was 3.85% (inactive).

For COc1ccc(S(=O)(=O)N2CCC(C(=O)NCCC(=O)NCCc3cccc(F)c3)CC2)cc1, which inhibition is on record?
Its inhibition is 1.66% (inactive).

With Cc1ccc(S(=O)(=O)NC2CCCCCC2)cc1C(N)=O as the compound, how does the inhibition read?
Its inhibition is 1.4% (inactive).

Which inhibition does the source give for CCOc1ccc(NS(=O)(=O)c2ccc(C(=O)NCC(c3ccccc3OC)N3CCCC3)cc2)cc1 (stereo not drawn) here?
Its inhibition is -1.55% (inactive).

NC1=NN(c2cccc(C(=O)O)c2)C(=O)C1 was tested. Which inhibition did it give?
The inhibition was 4.58% (inactive).

Which inhibition does the source give for COc1ccc(S(=O)(=O)N2CCOC2CNC(=O)C(=O)NCc2ccc(F)cc2)cc1 (stereo not drawn) here?
The inhibition was 0.939% (inactive).

CC1=CC2=NC(=O)/C(=C/c3coc4ccccc4c3=O)C(=N)N2O1 was tested. Which inhibition did it give?
The inhibition was -38.6% (inactive).

CC(C)n1cnc2c(NCc3ccccc3)cc(OCC3CCN(C)CC3)cc21 was tested. Which inhibition did it give?
The inhibition was -28.3% (inactive).

How did the inhibition turn out when CCCC1OC23CCCCC2C(C#N)(C#N)C1(C#N)C(=N)O3 (stereo not drawn) was run?
Its inhibition is -28.3% (inactive).

How did the inhibition turn out when CCOC(=O)[C@H]1[C@H]2COc3ccc(Cl)cc3[C@@H]2N2C(=O)c3cc(C)ccc3NC(=O)[C@@]12C was run?
Its inhibition is 1.07% (inactive).

With COc1ccc(N2CCN(C(=O)c3ccc(N4CCCCS4(=O)=O)cc3)CC2)cc1 as the compound, how does the inhibition read?
Its inhibition is -2.08% (inactive).

CCc1ccc2ncc(C(=O)c3ccccc3)c(N3CCOCC3)c2c1 was tested. Which inhibition did it give?
Its inhibition is -0.316% (inactive).

How did the inhibition turn out when O=C(Nc1cccc(OCC(=O)N2CCOCC2)c1)C1CCCCC1 was run?
Its inhibition is -0.72% (inactive).

With COc1ccc(-n2nc(C(=O)NCC(=O)N3CCCCCC3)c3ccccc3c2=O)cc1Cl as the compound, how does the inhibition read?
Its inhibition is -0.802% (inactive).

With O=C(Cc1ccc(Cl)cc1)NC(=S)Nc1ccccc1O as the compound, how does the inhibition read?
The inhibition was 0.309% (inactive).

For O=C(COc1ccc(/C=N/NS(=O)(=O)c2ccccc2)cc1)NCCc1ccccc1, which inhibition is on record?
Its inhibition is 3.48% (inactive).

With Cc1ccc(SC(=O)COc2ccc(C)c(C)c2)cc1 as the compound, how does the inhibition read?
The inhibition was 4.05% (inactive).

Cc1ccc2c(c1)nnc1nnc(SCC(=O)O)n12 was tested. Which inhibition did it give?
The inhibition was 73% (active).

With O=C(CN1CCOCC1)Nc1c(-c2ccccc2)c2cc(Br)ccc2[nH]c1=O as the compound, how does the inhibition read?
Its inhibition is -0.407% (inactive).

How did the inhibition turn out when CC(=O)N1CCOc2ccc(S(=O)(=O)N3CCN(c4cccc(C(F)(F)F)c4)CC3)cc21 was run?
Its inhibition is 2.33% (inactive).

O=C(Cn1cnc2ccccc21)Nc1ccccc1-c1ccccc1 was tested. Which inhibition did it give?
The inhibition was 2.05% (inactive).

With COc1ccc2c(c1)c(=O)c(C(=O)c1ccc(Cl)cc1)cn2CC(=O)Nc1ccc(F)cc1 as the compound, how does the inhibition read?
The inhibition was -1.49% (inactive).

For O=C(CCNS(=O)(=O)c1cccs1)N1CCN(c2ccc(F)cc2)CC1, which inhibition is on record?
The inhibition was 7.35% (inactive).

With Fc1cccc(Cc2c(-c3ccc(Cl)cc3)nc3ccc(Cl)cn23)c1 as the compound, how does the inhibition read?
The inhibition was 9.99% (inactive).

Which inhibition does the source give for Cc1cccc(C)c1Nc1c(-c2ccccc2O)nc2ncccn12 here?
Its inhibition is 32.1% (active).

Which inhibition does the source give for CCOC(=O)N(C)c1c(CC)nc2c(OCc3ccccc3C(=O)OC)cccn12 here?
Its inhibition is 0.268% (inactive).

With Cc1ccc(C(=O)N/N=C\c2cc(Br)c(Br)o2)cn1 as the compound, how does the inhibition read?
Its inhibition is 41.1% (active).

For COc1ccc(C(=O)OC(C)C(=O)NC2CCCC2)cc1S(=O)(=O)N1CCOCC1 (stereo not drawn), which inhibition is on record?
Its inhibition is 2.06% (inactive).

With O=C(O)CCCC(=O)N1N=C(c2ccco2)CC1c1ccco1 (stereo not drawn) as the compound, how does the inhibition read?
The inhibition was 0.794% (inactive).

With COc1ccc(Cl)cc1C=CC=NNC(=O)c1ccncc1 as the compound, how does the inhibition read?
The inhibition was 2.79% (inactive).

Which inhibition does the source give for CC(C)c1ccc(S(=O)(=O)N2CCC3(CC2)OCCO3)cc1 here?
The inhibition was -0.675% (inactive).

How did the inhibition turn out when COc1ccc(NC(=O)CN(C)C(=O)Cc2coc3cc(C)c(C)cc23)cc1 was run?
Its inhibition is -6.79% (inactive).
